According to ChEMBL document CHEMBL1132206, “Design, synthesis, and in vitro activity of catamphiphilic reverters of multidrug resistance: discovery of a selective, highly efficacious chemosensitizer with potency in the nanomolar range” (J Med Chem, 1999):
The source made the active and inactive calls. The rule behind the calls is not given here.

Experiments:
[1] = system: K562; test: The efficacy in reverting MDR was evaluated on human erythroleukemia K-562 cell line; format: functional
Summary of the method: (§1)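 Doxorubicin-resistant and sensitive K 562 cells in exponential growth were used in pH 7.25 HEPES buffer at 37 °C in quartz cuvettes. Pirarubicin uptake was followed as the fall in fluorescence at 590 nm (ex 480 nm). Steady-state nuclear pirarubicin was measured across a range of inhibitor concentrations. α = (CnRi − CnRo)/(CnS − CnRo); αmax is the maximal α, and [i]0.5 is the concentration giving α = 0.5 (mean ± SEM).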

[2] = species on record: Cavia porcellus; test: Decrease in atrial rate of the right atrium of guinea pig expressed as the negative chronotropy.; parameters: concentration or dose not given beside the values
[3] = species on record: Cavia porcellus; test: Potency expressed as IC50 for the vasorelaxant activity; 'i' means inactive.; format: functional
[4] = species on record: Cavia porcellus; test: Decrease in developed tension of the left atrium of guinea pig expressed as the negative inotropy.; format: functional, Cardiac atrium; parameters: concentration or dose not given beside the values
Summary of the method: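 Isolated guinea pig left atrium, electrically driven at 1 Hz. Read-out is the fall in developed tension at 5 × 10^-5 M, given as percent change from control (n = 5-6).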

[5] = species on record: Cavia porcellus; test: Potency expressed as EC30 for the negative chronotropic activity.; format: functional
[6] = system: K562; test: Potency that causes a half maximal increase in nuclear concentration of pirarubicin.; format: functional, Homo sapiens
[7] = species on record: Cavia porcellus; test: Potency expressed as EC50 for the negative inotropic activity.; format: functional
[8] = species on record: Cavia porcellus; test: Percent inhibition of calcium-induced contraction on K+ depolarized guinea pig aortic strip.; format: functional, Aorta; parameters: concentration or dose not given beside the values
[9] = system: K562; test: Percentage of the dead cells of K-562 cells was determined for the compound; format: ADME, cell-based; conditions: human
Summary of the method: (§2)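 Doxorubicin-resistant K 562 cells were exposed to compound at 1 µM, and viability was scored by trypan blue exclusion. Dead cells above 20% counted as toxic.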

[10] = species on record: Cavia porcellus; test: Potency expressed as EC30 for the negative chronotropic activity; 'i' means Inactive; format: functional
[11] = species on record: Cavia porcellus; test: Potency expressed as EC50 for the negative inotropic activity; 'i' means Inactive; format: functional
[12] = system: K562; test: percentage of the dead cells of K-562 cells was determined for the concentration of 1 uM of the compound.; format: ADME, cell-based; conditions: human, k562, 1 µM; summary of the method: as §2
[13] = system: K562; test: The efficacy in reverting MDR was evaluated on erythroleukemia K-562 cell line.; format: functional, Homo sapiens; summary of the method: as §1

| Structure (SMILES) | Alpha max [1] | Activity [2] [%] | IC50 [3] | Activity [4] [%] | EC30 [5] [nM] | Potency [6] [nM] | EC50 [7] [nM] | Activity [8] [%] | Dead cells [9] [%] | EC30 [10] | EC50 [11] | Dead cells [12] [%] | Alpha max [13] |
| --- | --- | --- | --- | --- | --- | --- | --- | --- | --- | --- | --- | --- | --- |
| COc1ccc(C(C#N)(CC#CCN(C)C23CC4CC(CC(C4)C2)C3)C(C)C)cc1OC.Cl (stereo unspecified) | 0.8 | 89 | Inactive | 66 | 370 | 800 | 2910 | 33 | 0 |  |  |  |  |
| COc1ccc(C(C#N)(CCCNC2c3ccccc3CCc3ccccc32)C(C)C)cc1OC.Cl (stereo unspecified) | 0.8 | 86 | Inactive | 70 | 210 | 300 | 680 | 24 | 10 |  |  |  |  |
| CN(CCCC(C#N)(c1ccccc1)c1ccccc1)C1c2ccccc2-c2ccccc21.Cl | 0.9 | 9 | Inactive | 55 |  | 3000 | 900 | 5 | 3 | inactive |  |  |  |
| COc1ccc(C(C#N)(CCCN(C)C2c3ccccc3-c3ccccc32)C(C)C)cc1OC.Cl (stereo unspecified) | 0.8 | 26 | Inactive | 36 |  | 1000 |  | 15 | 0 | inactive | Not Active |  |  |
| COc1ccc(C(C#N)(CCCNC(c2ccccc2)c2ccccc2)C(C)C)cc1OC.Cl (stereo unspecified) | 0.7 | 81 | Inactive | 73 | 690 | 250 | 660 | 32 | 5 |  |  |  |  |
| COc1ccc(C(C#N)(CCCN(C)CC23CC4CC(CC(C4)C2)C3)C(C)C)cc1OC.Cl (stereo unspecified) | 0.65 | 72 | Inactive | 68 | 700 | 1400 | 1170 | 39 | 1 |  |  |  |  |
| COc1ccc(C(C#N)(CC#CCN(C)Cc2c3ccccc3cc3ccccc23)C(C)C)cc1OC.Cl (stereo unspecified) |  | 39 | Inactive | 65 |  |  | 630 | 46 |  | inactive |  | 30 |  |
| C=CCNc1nc(NCC=C)nc(N2CCC(NCC#CCC(C#N)(c3ccc(OC)c(OC)c3)C(C)C)CC2)n1.Cl (stereo unspecified) |  | 81 | Inactive | 67 | 800 | 200 | 1890 | 16 |  |  |  | 0 | 0.9 |
| COc1ccc(C(C#N)(CCCNCc2c3ccccc3cc3ccccc23)C(C)C)cc1OC.Cl (stereo unspecified) |  | 65 | Inactive | 55 | 860 | 50 | 1110 | 29 |  |  |  | 3 | 0.7 |
| COc1ccc(CCN(C)CCCC(C#N)(c2ccc(OC)c(OC)c2)C(C)C)cc1OC (stereo unspecified) [VERAPAMIL] |  | 94 |  | 84 | 70 |  | 610 | 95 |  |  |  | 0 | 0.7 |
| Cl.N#CC(CCCNC(c1ccccc1)c1ccccc1)(c1ccccc1)c1ccccc1 |  | 28 | Inactive | 94 |  | 2000 | 380 | 15 |  | inactive |  | 2 | 0.5 |
| COc1ccc(C(C#N)(CCCNCC2c3ccccc3-c3ccccc32)C(C)C)cc1OC.Cl (stereo unspecified) |  | 68 | Inactive | 71 | 2240 |  | 470 | 26 | 100 |  |  |  |  |
| COc1ccc(C(C#N)(CC#CCNC2c3ccccc3-c3ccccc32)C(C)C)cc1OC.Cl (stereo unspecified) | 0.7 | 84 | Inactive | 77 | 8250 | 1500 | 1100 | 42 | 10 |  |  |  |  |
